ChEMBL document CHEMBL1275285, “Synthesis, antimicrobial and anti-inflammatory activities of novel 5-(1-adamantyl)-1,3,4-thiadiazole derivatives” (2010)
Converted amounts (≈) assume the structure as drawn. The source made the active and inactive calls. No cut-off for these calls is given here.

What was measured:
Assay type in all cases: functional
Pseudomonas aeruginosa [1] = assay: Antimicrobial activity against Pseudomonas aeruginosa IFO 3448 at 200 ug/8 mm disk after 24 hrs by agar disk diffusion method
In short: (§1)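 Agar disc diffusion on Mueller-Hinton agar: 8 mm filter paper discs moistened with compound in DMSO (200 per disc) placed on plates pre-inoculated with each organism; incubated at 37 °C; growth inhibition zone diameter read after 24 h for bacteria, 48 h for C. albicans.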

Bacillus subtilis [2] = assay: Antimicrobial activity against Bacillus subtilis IFO 3007 at 200 ug/8 mm disk after 24 hrs by agar disk diffusion method; in short: as §1
Staphylococcus aureus [3] = assay: Antimicrobial activity against Staphylococcus aureus IFO 3060 at 200 ug/8 mm disk after 24 hrs by agar disk diffusion method; in short: as §1
Micrococcus luteus [4] = assay: Antimicrobial activity against Micrococcus luteus IFO 3232 at 200 ug/8 mm disk after 24 hrs by agar disk diffusion method; in short: as §1
Candida albicans [5] = assay: Antimicrobial activity against Candida albicans IFO 0583 at 200 ug/8 mm disk after 48 hrs by agar disk diffusion method; in short: as §1
Escherichia coli [6] = assay: Antimicrobial activity against Escherichia coli IFO 3301 at 200 ug/8 mm disk after 24 hrs by agar disk diffusion method; in short: as §1
Staphylococcus aureus [7] = assay: Antimicrobial activity against Staphylococcus aureus IFO 3060 at 100 ug/8 mm disk after 24 hrs by agar disk diffusion method
In short: (§2)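 Agar disc diffusion on Mueller-Hinton agar. Sterile 8 mm filter-paper discs were moistened with the agent dissolved in DMSO and placed on plates already inoculated with the organism. Plates were incubated at 37 °C, and growth-inhibition zone diameters were measured after 24 h.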

Staphylococcus aureus [8] = assay: Antimicrobial activity against Staphylococcus aureus IFO 3060 after 24 hrs
In short: (§3)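 MIC by two-fold serial dilution in wells, inoculated with microbial suspensions at 10^6 CFU/mL. Incubation was at 36 °C for 24 h (bacteria) or 48 h (C. albicans). MIC was the lowest concentration fully inhibiting visible growth, read by unaided eye.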

Bacillus subtilis [9] = assay: Antimicrobial activity against Bacillus subtilis IFO 3007 at 100 ug/8 mm disk after 24 hrs by agar disk diffusion method; in short: as §2
Micrococcus luteus [10] = assay: Antimicrobial activity against Micrococcus luteus IFO 3232 at 100 ug/8 mm disk after 24 hrs by agar disk diffusion method; in short: as §2
Bacillus subtilis [11] = assay: Antimicrobial activity against Bacillus subtilis IFO 3007 after 24 hrs
In short: (§4)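 MIC by two-fold serial dilution in wells inoculated with 10^6 CFU/mL of each organism; incubated at 36 °C for 24 h (bacteria); MIC taken as lowest concentration giving no visible growth by unaided eye.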

Escherichia coli [12] = assay: Antimicrobial activity against Escherichia coli IFO 3301 at 100 ug/8 mm disk after 24 hrs by agar disk diffusion method; in short: as §2
Pseudomonas aeruginosa [13] = assay: Antimicrobial activity against Pseudomonas aeruginosa IFO 3448 at 100 ug/8 mm disk after 24 hrs by agar disk diffusion method; in short: as §2
Micrococcus luteus [14] = assay: Antimicrobial activity against Micrococcus luteus IFO 3232 after 24 hrs; in short: as §3
Pseudomonas aeruginosa [15] = assay: Antimicrobial activity against Pseudomonas aeruginosa IFO 3448 after 24 hrs; in short: as §4
Rattus norvegicus [16] = assay: Antiinflammatory activity in Sprague-Dawley rat assessed as inhibition of carrageenan-induced paw edema at 20 mg/kg, ip administered 1 hrs before carrageenan challenge relative to untreated control; details: route intraperitoneal
Rattus norvegicus [17] = assay: Antiinflammatory activity in Sprague-Dawley rat assessed as inhibition of carrageenan-induced paw edema at 40 mg/kg, ip administered 1 hrs before carrageenan challenge relative to untreated control; details: route intraperitoneal
Rattus norvegicus [18] = assay: Antiinflammatory activity in Sprague-Dawley rat assessed as inhibition of carrageenan-induced paw edema at 5 mg/kg, ip administered 1 hrs before carrageenan challenge relative to untreated control; details: route intraperitoneal
Candida albicans [19] = assay: Antimicrobial activity against Candida albicans IFO 0583 after 48 hrs; details: IFO 0583, 48 h; in short: as §3
Candida albicans [20] = assay: Antimicrobial activity against Candida albicans IFO 0583 at 100 ug/8 mm disk after 48 hrs by agar disk diffusion method
In short: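 Reference antifungal applied at 100 per 8 mm disc on Mueller-Hinton agar pre-inoculated with C. albicans; 37 °C incubation; inhibition zone diameter measured at 48 h.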

Escherichia coli [21] = assay: Antimicrobial activity against Escherichia coli IFO 3301 after 24 hrs; details: IFO 3301, 24 h; in short: as §4

| Compound | growth inhibition (GI) (Pseudomonas aeruginosa [1]) | growth inhibition (GI) (Staphylococcus aureus [3]) | growth inhibition (GI) (Micrococcus luteus [4]) | growth inhibition (GI) (Escherichia coli [6]) | growth inhibition (GI) (Candida albicans [5]) | GI (Bacillus subtilis [2]) | GI (Staphylococcus aureus [3]) | GI (Micrococcus luteus [4]) | also measured |
| --- | --- | --- | --- | --- | --- | --- | --- | --- | --- |
| Fc1ccc(Cn2nc(C34CC5CC(CC(C5)C3)C4)sc2=S)cc1 | inactive | inactive | inactive | inactive |  |  |  |  | growth inhibition (GI) (Bacillus subtilis [2]): inactive; GI (Candida albicans [5]): 14 mm |
| O=[N+]([O-])c1ccc(Cn2nc(C34CC5CC(CC(C5)C3)C4)sc2=S)cc1 | inactive | inactive | inactive | inactive | inactive |  |  |  | growth inhibition (GI) (Bacillus subtilis [2]): inactive |
| S=c1sc(C23CC4CC(CC(C4)C2)C3)nn1Cc1ccc(Cl)cc1 | inactive | inactive | inactive | inactive | inactive |  |  |  | growth inhibition (GI) (Bacillus subtilis [2]): inactive |
| GENTAMICIN |  |  |  |  |  |  |  |  | GI (Staphylococcus aureus [7]): 26 mM; MIC (Staphylococcus aureus [8]): 2 µg/mL; GI (Bacillus subtilis [9]): 25 mM; GI (Micrococcus luteus [10]): 18 mM; MIC (Bacillus subtilis [11]): 2 µg/mL; GI (Escherichia coli [12]): 20 mM; GI (Pseudomonas aeruginosa [13]): 19 mM; MIC (Micrococcus luteus [14]): 2 µg/mL; MIC (Pseudomonas aeruginosa [15]): 1 µg/mL |
| CC1(C)S[C@@H]2[C@H](NC(=O)[C@H](N)c3ccccc3)C(=O)N2[C@H]1C(=O)O [AMPICILLIN] |  |  |  |  |  |  |  |  | GI (Staphylococcus aureus [7]): 23 mm; GI (Bacillus subtilis [9]): 21 mm; GI (Micrococcus luteus [10]): 19 mm; MIC (Bacillus subtilis [11]; IFO 3007, 24 h): 0.5 µg/mL (≈ 1.43 µM); GI (Escherichia coli [12]): 17 mm; GI (Pseudomonas aeruginosa [13]): 17 mm; MIC (Micrococcus luteus [14]; IFO 3232, 24 h): 2 µg/mL (≈ 5.72 µM); MIC (Pseudomonas aeruginosa [15]; IFO 3448, 24 h): 2 µg/mL (≈ 5.72 µM) |
| S=c1sc(C23CC4CC(CC(C4)C2)C3)nn1CN1CCN(c2ccccc2)CC1 | inactive | inactive | inactive | inactive | inactive | 14 mm |  |  |  |
| S=C(Nc1ccccc1)Nc1nnc(C23CC4CC(CC(C4)C2)C3)s1 | inactive |  |  | inactive | inactive | 14 mm | 13 mm | 15 mm |  |
| CC(C(=O)O)n1nc(C23CC4CC(CC(C4)C2)C3)sc1=S (racemic) | inactive |  |  | inactive | inactive | 20 mm | 18 mm | 13 mm | MIC (Bacillus subtilis [11]; IFO 3007, 24 h): 4 µg/mL (≈ 12.3 µM); inhibition in vivo at 20 mg/kg (Rattus norvegicus [16]): 50.6%; inhibition in vivo at 40 mg/kg (Rattus norvegicus [17]): 65.2% |
| COc1ccc2c(c1)c(CC(=O)O)c(C)n2C(=O)c1ccc(Cl)cc1 [INDOMETHACIN] |  |  |  |  |  |  |  |  | inhibition in vivo at 5 mg/kg (Rattus norvegicus [18]): 52.8% |
| Clc1ccccc1C(c1ccccc1)(c1ccccc1)n1ccnc1 [CLOTRIMAZOLE] |  |  |  |  |  |  |  |  | MIC (Candida albicans [19]): 2 µg/mL (≈ 5.8 µM); GI (Candida albicans [20]): 21 mm |
| O=c1[nH]nc(C23CC4CC(CC(C4)C2)C3)s1 | inactive | inactive | inactive | inactive | inactive |  |  |  | growth inhibition (GI) (Bacillus subtilis [2]): inactive |
| CCN1CCN(Cn2nc(C34CC5CC(CC(C5)C3)C4)sc2=S)CC1 | inactive |  | inactive | inactive | inactive | 13 mm | 12 mm |  | inhibition in vivo at 20 mg/kg (Rattus norvegicus [16]): 11.3%; inhibition in vivo at 40 mg/kg (Rattus norvegicus [17]): 10.6% |
| S=c1[nH]nc(C23CC4CC(CC(C4)C2)C3)s1 |  |  | inactive |  | inactive | 13 mm | 13 mm |  | MIC (Escherichia coli [21]): 0.5 µg/mL (≈ 1.98 µM); GI (Pseudomonas aeruginosa [1]): 20 mm; MIC (Pseudomonas aeruginosa [15]; IFO 3448, 24 h): 2 µg/mL (≈ 7.92 µM); GI (Escherichia coli [6]): 27 mm |
| S=C(Nc1ccc(Cl)cc1)Nc1nnc(C23CC4CC(CC(C4)C2)C3)s1 | inactive |  |  | inactive | inactive | 20 mm | 15 mm | 12 mm | MIC (Bacillus subtilis [11]; IFO 3007, 24 h): 2 µg/mL (≈ 4.94 µM) |
| CN1CCN(Cn2nc(C34CC5CC(CC(C5)C3)C4)sc2=S)CC1 | inactive |  |  | inactive | inactive | 14 mm | 13 mm | 14 mm |  |
| O=C(O)CCn1nc(C23CC4CC(CC(C4)C2)C3)sc1=S | inactive |  | inactive | inactive |  | 13 mm | 11 mm |  | inhibition in vivo at 20 mg/kg (Rattus norvegicus [16]): 7.47%; inhibition in vivo at 40 mg/kg (Rattus norvegicus [17]): 36.8%; GI (Candida albicans [5]): 11 mm |
| Fc1ccc(NC(=S)Nc2nnc(C34CC5CC(CC(C5)C3)C4)s2)cc1 | inactive |  |  | inactive | inactive | 19 mm | 14 mm | 11 mm | MIC (Bacillus subtilis [11]; IFO 3007, 24 h): 4 µg/mL (≈ 10.3 µM) |
| S=c1sc(C23CC4CC(CC(C4)C2)C3)nn1Cc1ccccc1 | inactive | inactive | inactive | inactive | inactive |  |  |  | growth inhibition (GI) (Bacillus subtilis [2]): inactive; inhibition in vivo at 20 mg/kg (Rattus norvegicus [16]): 1.12%; inhibition in vivo at 40 mg/kg (Rattus norvegicus [17]): 0.92% |
| O=C(O)Cn1nc(C23CC4CC(CC(C4)C2)C3)sc1=S | inactive |  |  | inactive |  | 22 mm | 18 mm | 16 mm | MIC (Bacillus subtilis [11]; IFO 3007, 24 h): 2 µg/mL (≈ 6.44 µM); inhibition in vivo at 20 mg/kg (Rattus norvegicus [16]): 29.5%; inhibition in vivo at 40 mg/kg (Rattus norvegicus [17]): 32.7%; GI (Candida albicans [5]): 17 mm |
